IDH1 mut inh: inhibitors of human IDH1 R132H; O75874; IDH1 R132H reductase, diaphorase/resazurin fluorescence, 60 min; inhibition, % at 10 µM; 0.18% of 70,000 active; AID 624101; in the data active means inhibition above about 34%; inconclusive means no clear call, values can overlap the other calls; inactive means below about 11%;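 further: 0% = DMSO and 100% = no enzyme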
T cruzi growth-1: T. cruzi proliferation inhibition; AID 624255; 5.9% of 77,000 active; inhibition, % at 8.34 µM; T. cruzi beta-gal in NIH3T3, GalScreen luminescence, 90 h;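 active means mean inhibition above about 93%, with at least 55% of replicates each passing it, limit read from the data, passing the limit was not always enough; inconclusive means only one of those two conditions holds; inactive means neither condition holds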
GASC1 inh: KDM4C (human) demethylase inhibition; Q9H3R0; GST-KDM4C 2-372, H3K9me3 peptide, LANCE TR-FRET; inhibition, % at 12.5 µM; 0.15% of 96,000 active; AID 720574;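 active means mean replicate inhibition above about 25%, with at least 55% of replicates also reaching it, limit read from the data, passing the limit was not always enough; inconclusive means only one of those two conditions met; inactive means neither condition met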
Target sequence (Q9H3R0 2-372 limits assumed): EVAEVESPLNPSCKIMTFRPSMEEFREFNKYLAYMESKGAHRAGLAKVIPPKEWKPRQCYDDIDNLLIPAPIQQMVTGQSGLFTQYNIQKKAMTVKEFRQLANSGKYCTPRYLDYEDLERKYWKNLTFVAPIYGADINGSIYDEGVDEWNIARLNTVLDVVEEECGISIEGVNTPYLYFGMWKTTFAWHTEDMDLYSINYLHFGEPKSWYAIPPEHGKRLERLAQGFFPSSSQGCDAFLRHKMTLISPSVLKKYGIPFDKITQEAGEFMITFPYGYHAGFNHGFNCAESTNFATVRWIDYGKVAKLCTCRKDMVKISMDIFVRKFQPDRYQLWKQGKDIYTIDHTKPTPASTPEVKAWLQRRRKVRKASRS
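Test system – GST-tagged GASC-1 (JMJD2C) catalytic fragment, aa 2-372 · Medium – HEPES buffer, pH 7.5, plus ascorbate · Reagent – H3K9me3 peptide with Fe(II)/2OG · Compound – one test concentration per compound · Timing – 30 min reaction, 60 min detection, RT · Technique – TR-FRET with Eu antibody and ULight streptavidin, EDTA stop · Read-out basis – inhibition from TR-FRET ratio decrease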
Pf Dd2 growth: P. falciparum Dd2 growth inhibition; SYBR Green, 72 h; active compounds read low; activity change, % at 10 µM; 2.3% of 94,000 active; in the data active means activity change below about -80%; inconclusive means no clear call, values can overlap the other calls
T cruzi growth-2: Trypanosoma cruzi proliferation inhibition; shares compounds with T cruzi growth-1; T. cruzi beta-gal in NIH3T3, GalScreen luminescence, 90 h; inhibition, % at 8.35 µM; 72% of 5,600 active;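 active means mean replicate inhibition above about 95% and at least 55% of replicates individually reaching it, limit read from the data; inconclusive means only one of the two criteria is met; inactive means neither criterion is met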
T cruzi growth-3: blocks T. cruzi growth in NIH3T3 host cells; shares compounds with T cruzi growth-1; T. cruzi beta-gal in NIH3T3, GalScreen luminescence, 90 h; inhibition, % at 2.09 µM; 21% of 5,600 active; AID 651740;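 active means mean inhibition above about 95%, with at least 55% of replicates also reaching it, limit read from the data; inconclusive means meets just one of the two conditions; inactive means meets neither condition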;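 further: plate controls were neutral control median for no effect and positive control median for full effect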
3T3 cytotox: cytotoxicity in mouse NIH/3T3 fibroblasts; 14% of 5,600 active; NIH/3T3 viability, CellTiter-Glo ATP luminescence, 90 h; cytotoxicity (signal decrease), % at 8.35 µM; shares compounds with T cruzi growth-1;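 active means mean signal decrease across replicates above about 35% based on untreated-well scatter, with enough replicates individually passing, limit read from the data; inconclusive means no rule stated though some were filed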;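 further: 0% = median of neutral control wells and 100% = median of positive control wells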
NIH3T3 tox 2: NIH/3T3 (mouse) viability loss; shares compounds with T cruzi growth-1; NIH/3T3 viability, CellTiter-Glo ATP luminescence, 90 h; inhibition, % at 24.9 µM; 56% of 5,600 active; AID 651744;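 active means mean loss of cell viability signal at or above a set limit, and enough replicates individually reaching it; inconclusive means meets only the mean limit or only the replicate share; inactive means meets neither condition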;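 further: 0% = median of neutral control wells and 100% = median of positive control wells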
Starred values were filed as active, the others as inactive; ? = inconclusive; . = no result shown. Hits are enriched below; roughly 5.8% of the tested compounds scored in any of these assays.

SMILES	IDH1 mut inh	T cruzi growth-1	GASC1 inh	Pf Dd2 growth	T cruzi growth-2	T cruzi growth-3	3T3 cytotox	NIH3T3 tox 2
Cc1ccc(-c2cnc3c(c2)C(=O)N([C@@H](C)CO)C[C@H](C)[C@@H](CN(C)CC2CCCC2)O3)cc1	-0.6	102.9*	-1.5	-69.3	107.7*	43.2	?	104.5*
COc1ccccc1NC(=O)N1CC(=O)N2[C@@H](CO)[C@H](c3ccc(C#CC(C)C)cc3)[C@@H]2C1	.	.	-1.4	-3.0	.	.	.	.
COc1ccc(-c2ccc3c(c2)[C@@H]2[C@@H](CCN2C(=O)Cc2cccnc2)[C@@H](CO)N3C)cc1	.	80.8	1.6	-0.2	.	.	.	.
Cc1ccc(-c2ccc3c(c2)O[C@@H](CN(C)Cc2ccccn2)[C@@H](C)CN([C@H](C)CO)S3(=O)=O)cc1	-0.3	19.1	1.9	-52.3	.	.	.	.
CC(=O)N(C)C[C@H]1[C@H](c2ccc(-c3ccccc3)cc2)[C@@H](CO)N1C(=O)C1CC1	.	?	1.6	-6.5	15.2	-15.0	6.8	13.0
C[C@@H]1CN([C@@H](C)CO)C(=O)Cc2cc(NC(=O)CCCN(C)C)ccc2O[C@H]1CN(C)S(=O)(=O)c1ccccc1	-0.3	17.7	0.0	-20.3	.	.	.	.
C[C@@H]1CN([C@H](C)CO)S(=O)(=O)c2ccc(-c3ccccc3)cc2O[C@H]1CN(C)Cc1ccccn1	1.9	83.3	1.8	-54.7	.	.	.	.
CO[C@H](CN(C)S(=O)(=O)c1ccccc1)[C@@H](C)CN(C(=O)Nc1ccccc1F)[C@H](C)CO	-0.1	-24.8	-0.8	12.1	.	.	.	.
CCCNC(=O)N(C)C[C@H]1Oc2ncc(-c3ccc(F)cc3)cc2C(=O)N([C@H](C)CO)C[C@@H]1C	.	.	0.2	25.8	.	.	.	.
CCCNC(=O)N(C)C[C@H]1Oc2cc(-c3cccnc3)ccc2S(=O)(=O)N([C@@H](C)CO)C[C@@H]1C	0.5	?	-0.5	-1.0	?	76.7	14.7	6.2
COc1cccc(CNC(=O)[C@@H]2[C@@H](CO)[C@@H]3Cn4c(cccc4=O)[C@H]2N3C(=O)C2CCCCC2)c1	.	95.5*	-0.5	.	42.2	25.7	19.6	1.0
C[C@@H]1CN([C@H](C)CO)C(=O)c2cccc(NS(=O)(=O)c3ccc(Cl)cc3)c2O[C@H]1CN(C)Cc1ccc(Oc2ccccc2)cc1	-1.1	?	3.0	-59.1	109.6*	64.2	-12.2	24.4
C[C@H]1CN([C@@H](C)CO)S(=O)(=O)c2ccc(C3=CCCC3)cc2O[C@H]1CN(C)Cc1ccccc1F	-0.2	94.3	-2.6	-43.5	.	.	.	.
CN(C)CC#Cc1ccc([C@H]2[C@@H](CO)N3CCCCN(C(=O)Nc4cc(F)ccc4F)C[C@H]23)cc1	.	109.0*	4.7	-40.1	95.5*	50.5	21.1	100.6*
C[C@@H]1CCCCO[C@H](CN(C)Cc2ccc(Cl)c(Cl)c2)[C@H](C)CN([C@@H](C)CO)C(=O)c2cc(NC(=O)Nc3ccc4c(c3)OCO4)ccc2O1	1.3	100.7*	-1.7	-86.0*	96.3*	117.2*	19.2	-0.6
C/C=C/c1ccc2c(c1)O[C@@H](CN(C)Cc1ccncc1)[C@@H](C)CN([C@H](C)CO)S2(=O)=O	0.0	102.9*	14.9	15.0	96.3*	93.5	18.6	57.2*
COc1ccc(-c2ccc3c(c2)O[C@H](CN(C)C(=O)c2ccccc2F)[C@@H](C)CN([C@H](C)CO)S3(=O)=O)cc1	-2.3	107.8*	-2.3	-59.3	101.8*	47.9	5.6	36.0*
CCCC#Cc1ccc2c(c1)O[C@@H](CN(C)Cc1ccc3c(c1)OCO3)[C@@H](C)CN([C@H](C)CO)S2(=O)=O	0.4	109.3*	2.7	.	91.9	104.8*	13.5	103.1*
C[C@@H]1CCCCO[C@@H](CN(C)S(=O)(=O)c2ccc(Cl)cc2)[C@H](C)CN([C@H](C)CO)C(=O)c2cc(NC(=O)C3CCCCC3)ccc2O1	.	108.3*	0.1	-85.9*	110.8*	113.4*	-5.8	-9.2
Cc1noc(C)c1S(=O)(=O)Nc1ccc2c(c1)CC(=O)N([C@H](C)CO)C[C@H](C)[C@@H](CN(C)Cc1ccc(Cl)c(Cl)c1)O2	0.3	100.0*	5.6	-12.6	106.0*	70.6	-2.7	104.4*

Bioassay records as filed in PubChem.
